Series [1] has as its system Mus musculus. The series can be described thus: Observation of behavior in mice following 30 mg/kg i.p. administration; No significant change. Format: functional, organism-based. More on the design: dose 30 mg/kg.
Another series relates to HL-60. The series is described as follows: Inhibitory concentration against interleukin-1 beta production in HL-60 cells stimulated with lipopolysaccharide (LPS). Type of series: functional, cell-based. The settings on record: Homo sapiens. The essentials: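 IC50 obtained by comparing IL-1β yield with an untreated control to which no test compound was added.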
For series [2], the system named is Mus musculus. The series can be described thus: Observation of behavior in mice after ip administration at the dose of 30 mg/kg; Depression of spontaneous locomotor activity. Type of series: functional, organism-based. More on the design: dose 30 mg/kg.
For series [3], the system named is Mus musculus. The series can be described thus: Observation of behavior in mice after ip administration at the dose of 30 mg/kg; symptoms were tremor, dyspnea, difficulty in walking and death. Format: functional, organism-based. The arrangement: dose 30 mg/kg.
The species entered for series [4] is Mus musculus. The series can be described thus: Number of dead mice/total number of mice used; 6/8. Format: ADME, organism-based. The settings on record: in vivo.
For series [5], the system named is Mus musculus. The series is described as follows: Observation of behavior in mice after ip administration at the dose of 30 mg/kg; Weak sedation. Format: functional, organism-based. More on the design: dose 30 mg/kg.

Calls of active or inactive are those of the source. The rule behind the calls is not given here. A value given as a limit tells only on which side of the number the result lay.

For orientation: IC50 means the concentration at which inhibition is half-maximal. For the compound `COc1ccc(-c2cc(Oc3cc(F)cc(F)c3)nnc2-c2ccc(OC)cc2)cc1`, the Symptoms result in the series with Mus musculus [1] is “No significant change”. Besides, the half-maximal inhibitory concentration (IC50) in the series on HL-60 stood at 1380 nM.

Consider `COc1ccc(-c2cc(Oc3ccccc3C#N)nnc2-c2ccc(OC)cc2)cc1`, for which, in the series on Mus musculus [1], the Symptoms entry is “No significant change”. Besides, the IC50 with HL-60 came out at 150 nM.

For `COc1ccc(-c2cnc(C#N)nc2-c2ccc(OC)cc2)cc1`, the Symptoms result in the series with Mus musculus [1] is “No significant change”. Further, in the series with HL-60, the IC50 was found to be 2880 nM.

Consider `COc1ccc(-c2cc(NCc3ccccc3)nnc2-c2ccc(OC)cc2)cc1`, for which the IC50 in the series on HL-60 is greater than 100000 nM.

Regarding `COc1ccc(-c2cc(Nc3ccc(F)cc3F)nnc2-c2ccc(OC)cc2)cc1`, the Symptoms result with Mus musculus [1] was “No significant change”. The same compound gave a half-maximal inhibitory concentration (IC50) in the series on HL-60 of 1920 nM.

For `COc1ccc(-c2cc(Oc3cccc(F)c3F)nnc2-c2ccc(OC)cc2)cc1`, in the series on Mus musculus [1], the Symptoms result is “No significant change”. The IC50 in the series on HL-60 is 120 nM.

Regarding `COc1ccc(-c2cc(-c3ccccc3)nnc2-c2ccc(OC)cc2)cc1`, the Symptoms result with Mus musculus [1] was “No significant change”. The compound also came in with an IC50 in the series with HL-60 of 2810 nM.

On to `COc1ccc(-c2cc(Sc3ccccc3)nnc2-c2ccc(OC)cc2)cc1`, for which, in the series on Mus musculus [1], the Symptoms entry is “No significant change”. In the series on HL-60, this compound registered an IC50 of 20500 nM.

Take `COc1ccc(-c2cc(Oc3ccc(F)c(F)c3)nnc2-c2ccc(OC)cc2)cc1`: the half-inhibitory concentration (IC50) in the series with HL-60 came to 460 nM.

As for `COc1ccc(-c2cc(Oc3ccc(F)cc3F)nnc2-c2ccc(OC)cc2)cc1`, the Symptoms entry in the series on Mus musculus [2] is “Depression of spontaneous locomotor activity”. In the series with HL-60, the IC50 is 2320 nM.

In the case of `COc1ccc(Oc2cc(-c3ccc(OC)cc3)c(-c3ccc(OC)cc3)nn2)cc1`, in the series on HL-60, the IC50 was 450 nM.

As to `COc1ccc(-c2cc(C#N)nnc2-c2ccc(OC)cc2)cc1`, the Symptoms entry in the series on Mus musculus [3] is “Tremor, dyspnea, difficulty in walking and death”. In the series listed under Mus musculus [4], the Activity came out at 6. The compound further showed an IC50 with HL-60 of 90 nM.

With `COc1ccc(-c2cc(Oc3c(F)c(F)c(F)c(F)c3F)nnc2-c2ccc(OC)cc2)cc1`, the Symptoms result in the series on Mus musculus [2] was “Depression of spontaneous locomotor activity”. Also, the midpoint of inhibition with HL-60, the IC50, lay at 40 nM.

With `COc1ccc(-c2cc(Sc3cc(Cl)c(Cl)c(Cl)c3)nnc2-c2ccc(OC)cc2)cc1`, the Symptoms result in the series with Mus musculus [1] was “No significant change”. The compound further had a half-inhibitory concentration (IC50) in the series with HL-60 of 200 nM.

Take `COc1ccc(-c2cc(Oc3c(F)cccc3F)nnc2-c2ccc(OC)cc2)cc1`: the Symptoms entry in the series with Mus musculus [1] is “No significant change”. Moreover, in the series on HL-60, half-maximal inhibition (IC50) required 350 nM.

Take `COc1ccc(-c2cc(Oc3ccc(Cl)cc3Cl)nnc2-c2ccc(OC)cc2)cc1`: the Symptoms entry in the series on Mus musculus [1] was “No significant change”. In the series with HL-60, this compound displayed an IC50 of 2540 nM.

With `COc1ccc(-c2ncc(C#N)nc2-c2ccc(OC)cc2)cc1`, the IC50 in the series with HL-60 worked out at 6600 nM. In addition, in the series on Mus musculus [5], the Symptoms entry was “Weak sedation”.

As to `COc1ccc(-c2cc(Oc3ccccc3)nnc2-c2ccc(OC)cc2)cc1`, the Symptoms result in the series with Mus musculus [1] was “No significant change”. This compound showed a half-inhibitory concentration (IC50) in the series with HL-60 of 100 nM.

Regarding `COc1ccc(-c2cc(Oc3c(F)c(F)cc(F)c3F)nnc2-c2ccc(OC)cc2)cc1`, the Symptoms entry with Mus musculus [1] was “No significant change”. In the series on HL-60, the IC50 was found to be 190 nM.

In the case of `COc1ccc(-c2cc(Oc3ccncc3)nnc2-c2ccc(OC)cc2)cc1`, the Symptoms entry with Mus musculus [1] was “No significant change”. The same compound showed an IC50 in the series with HL-60 of 1240 nM.

Turning to `COc1ccc(-c2cc(Oc3cccc(C#N)c3)nnc2-c2ccc(OC)cc2)cc1`, the half-maximal inhibitory concentration (IC50) in the series on HL-60 was 160 nM. This counts as sub-micromolar.

As for `COc1ccc(-c2cc(Oc3ccc([N+](=O)[O-])cc3)nnc2-c2ccc(OC)cc2)cc1`, the Symptoms result in the series with Mus musculus [1] is “No significant change”. Besides, the IC50 in the series on HL-60 came out at 630 nM.

Compound `COc1ccc(-c2cc(Sc3ccc(F)cc3F)nnc2-c2ccc(OC)cc2)cc1` returned an IC50 in the series with HL-60 of 1870 nM. In the series with Mus musculus [5], the Symptoms result is “Weak sedation”.

In the case of `COc1ccc(-c2cc(Oc3cccc([N+](=O)[O-])c3)nnc2-c2ccc(OC)cc2)cc1`, in the series with Mus musculus [1], the Symptoms entry is “No significant change”. The IC50 in the series with HL-60 came to 2360 nM.

With `COc1ccc(-c2cc(Oc3ccc(C#N)cc3)nnc2-c2ccc(OC)cc2)cc1`, the Symptoms result in the series with Mus musculus [1] is “No significant change”. For the same compound, the IC50 in the series on HL-60 was greater than 100000 nM.

`C[C@]12C=CC(=O)C=C1CCC1[C@@H]2[C@@H](O)C[C@@]2(C)[C@H]1CC[C@]2(O)C(=O)CO` (single isomer, unassigned) [PREDNISOLONE]: the Symptoms result with Mus musculus [1] was “inactive”. This compound also registered an IC50 with HL-60 of 760 nM.

Turning to `COc1ccc(-c2cc(Nc3cc(OC)c(OC)c(OC)c3)nnc2-c2ccc(OC)cc2)cc1`, the Symptoms entry in the series with Mus musculus [1] is “No significant change”. The same compound gave a concentration for half-maximal inhibition (IC50) with HL-60 greater than 100000 nM.

In the series on HL-60, `COc1ccc(-c2cc(Oc3cc(F)ccc3F)nnc2-c2ccc(OC)cc2)cc1` showed an IC50 of 180 nM.

For `CCCN(c1cc(-c2ccc(OC)cc2)c(-c2ccc(OC)cc2)nn1)c1ccc(F)cc1F`, the Symptoms entry with Mus musculus [1] is “No significant change”. In the series on HL-60, this compound gave an IC50 of 3160 nM.

These data come from ChEMBL document CHEMBL1133942, “Synthesis and bioactivities of novel pyridazine derivatives: inhibitors of interleukin-1 beta (IL-1beta) production” (Bioorg Med Chem Lett, 2001).
